Assay results taken from ChEMBL document CHEMBL1143007, “Synthesis and evaluation of 4/5-hydroxy-2,3-diaryl(substituted)-cyclopent-2-en-1-ones as cis-restricted analogues of combretastatin A-4 as novel anticancer agents” (J Med Chem, 2007).
Converted amounts (≈) assume the structure as drawn.

Legend:
[1] = Cytotoxicity against human Hep2 cells after 72 hrs by MTT assay; type: cell-based, HEp-2
How it was run: (§1)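 MTT assay. Cells seeded at 5000-10 000 per well and incubated at 37 °C in CO₂ with compound at 1-100 µg/mL in triplicate wells for 72 h, then MTT added. Absorbance read at 540 nm; % cytotoxicity = 100 × (1 − treated/control). IC50 obtained by nonlinear regression; NA means IC50 above 100 µg/mL.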

DU-145 = assay: Cytotoxicity against human DU145 cells after 72 hrs by MTT assay; type: cell-based; how it was run: as §1
HEK293 = assay: Cytotoxicity against human HEK293 cells after 72 hrs by MTT assay; type: cell-based; how it was run: as §1
[2] = Cytotoxicity against human PA1 cells after 72 hrs by MTT assay; type: cell-based, PA-1; how it was run: as §1
KB = assay: Cytotoxicity against human KB cells after 72 hrs by MTT assay; type: cell-based; how it was run: as §1
HT-29 = assay: Cytotoxicity against human HT29 cells after 72 hrs by MTT assay; type: cell-based; how it was run: as §1
[3] = Cytotoxicity against human ECV304 cells after 72 hrs by MTT assay; type: cell-based, ECV-304; how it was run: as §1
MIA PaCa-2 = assay: Cytotoxicity against human MiaPaCa2 cells after 72 hrs by MTT assay; type: cell-based; how it was run: as §1
L132 = assay: Cytotoxicity against human L132 cells after 72 hrs by MTT assay; type: cell-based; how it was run: as §1
[4] = Homo sapiens, HEp-2, 72 h, read-out: IC50
[5] = Homo sapiens, DU-145, 72 h, read-out: IC50
[6] = Homo sapiens, HEK293, 72 h, read-out: IC50
[7] = Homo sapiens, PA-1, 72 h, read-out: IC50
[8] = Homo sapiens, KB, 72 h, read-out: IC50
[9] = Homo sapiens, HT-29, 72 h, read-out: IC50
[10] = Homo sapiens, ECV-304, 72 h, read-out: IC50
[11] = Homo sapiens, MIA PaCa-2, 72 h, read-out: IC50
[12] = Homo sapiens, L132, 72 h, read-out: IC50

Row | SMILES | IC50 [1, 4] [µg/mL] | IC50 (DU-145; [5]) [µg/mL] | IC50 (HEK293; [6]) [µg/mL] | IC50 [2, 7] [µg/mL] | IC50 (KB; [8]) [µg/mL] | IC50 (HT-29; [9]) [µg/mL] | IC50 [3, 10] [µg/mL] | IC50 (MIA PaCa-2; [11]) [µg/mL] | IC50 (L132; [12]) [µg/mL] | IC50 ([1]; hep-2) [µg/mL] | IC50 (DU-145; du-145) [µg/mL] | IC50 (HEK293; hek293) [µg/mL] | IC50 ([2]; pa-1) [µg/mL] | IC50 (KB; kb) [µg/mL] | IC50 (HT-29; ht-29) [µg/mL] | IC50 ([3]; ecv-304) [µg/mL] | IC50 (MIA PaCa-2; mia paca-2) [µg/mL] | IC50 (L132; l132) [µg/mL]
1 | COc1ccc(C2=C(c3cc(OC)c(OC)c(OC)c3)CC(O)C2=O)cc1N (configuration not stated) | 16 (≈ 41.5 µM) | 41 (≈ 106 µM) | > 100 | 20 (≈ 51.9 µM) | < 1 | < 1 | > 100 | > 100 | 54 (≈ 140 µM) |  |  |  |  |  |  |  |  | 
2 | COc1ccc(C2=C(c3cc(OC)c(OC)c(OC)c3)C(=O)C(OC(C)=O)C2)cc1OC(C)C (configuration not stated) | > 100 | > 100 | > 100 | > 100 | > 100 | > 100 | > 100 | > 100 | > 100 |  |  |  |  |  |  |  |  | 
3 | COc1ccc(C2=C(c3cc(OC)c(OC)c(OC)c3)C(=O)C(OC(C)=O)C2)cc1O (configuration not stated) | > 100 | > 100 | 92 (≈ 215 µM) | 6 (≈ 14 µM) | 35 (≈ 81.7 µM) | < 1 | > 100 | 18.5 (≈ 43.2 µM) | 6 (≈ 14 µM) |  |  |  |  |  |  |  |  | 
4 | COc1ccc(C2=C(c3cc(OC)c(OC)c(OC)c3)/C(=N\O)CC2O)cc1 (configuration not stated) | > 100 | 34.2 (≈ 88.9 µM) | > 100 | 2.35 (≈ 6.1 µM) |  | 15 (≈ 38.9 µM) | > 100 | > 100 | 11 (≈ 28.5 µM) |  |  |  |  |  |  |  |  | 
5 | COc1ccc(C2=C(c3cc(OC)c(OC)c(OC)c3)C(=O)CC2O[Si](C)(C)C(C)(C)C)cc1 (configuration not stated) | > 100 | > 100 | > 100 | > 100 | > 100 | > 100 | > 100 | > 100 | > 100 |  |  |  |  |  |  |  |  | 
6 | COc1ccc(C2=C(c3cc(OC)c(OC)c(OC)c3)/C(=N\O)C(OC(C)=O)C2)cc1Cl (configuration not stated) | < 1 | 17 (≈ 36.8 µM) | 32 (≈ 69.3 µM) | 37.5 (≈ 81.2 µM) | 50 (≈ 108 µM) | < 1 | 8 (≈ 17.3 µM) | 10 (≈ 21.6 µM) | < 1 |  |  |  |  |  |  |  |  | 
7 | COc1cc(C2=C(c3cc(C)c(OC)c(C)c3)C(OC(C)=O)C/C2=N/O)cc(OC)c1OC (configuration not stated) | > 100 | > 100 | > 100 | > 100 | > 100 | > 100 | > 100 | > 100 | > 100 |  |  |  |  |  |  |  |  | 
8 | COc1cc(C2=C(c3cc(C)c(OC)c(C)c3)C(OC(C)=O)CC2=O)cc(OC)c1OC (configuration not stated) | > 100 | > 100 | > 100 | > 100 | > 100 | > 100 | > 100 | > 100 | > 100 |  |  |  |  |  |  |  |  | 
9 | COc1ccc(C2=C(c3cc(OC)c(OC)c(OC)c3)C(=O)C(O)C2)cc1OC(C)C (configuration not stated) | > 100 | > 100 | > 100 | > 100 | > 100 | > 100 | > 100 | > 100 | > 100 |  |  |  |  |  |  |  |  | 
10 | COc1ccc(C2=C(c3cc(OC)c(OC)c(OC)c3)/C(=N\O)CC2OC(C)=O)cc1O (configuration not stated) | > 100 | 23 (≈ 51.9 µM) | > 6.06 | < 1 | < 1 | < 1 | > 100 | < 1 | < 1 |  |  |  |  |  |  |  |  | 
11 | CCOC(=O)COc1ccc(C2=C(c3cc(OC)c(OC)c(OC)c3)C(=O)CC2O)cc1 (configuration not stated) | > 100 | > 100 | > 100 | > 100 | > 100 | > 100 | > 100 | > 100 | > 100 |  |  |  |  |  |  |  |  | 
12 | COc1ccc(C2=C(c3cc(OC)c(OC)c(OC)c3)/C(=N\O)CC2OC(C)=O)cc1 (stereo in doubt; 22) |  |  |  |  |  |  |  |  |  | 3 (≈ 7.02 µM) | 20 (≈ 46.8 µM) | 32 (≈ 74.9 µM) | 20 (≈ 46.8 µM) | 5 (≈ 11.7 µM) | 1.5 (≈ 3.51 µM) | 4 (≈ 9.36 µM) | 1 (≈ 2.34 µM) | 20 (≈ 46.8 µM)
13 | COc1cc(C2=C(c3ccc(OCC(=O)[O-])cc3)C(O)CC2=O)cc(OC)c1OC.[Na+] (configuration not stated) | > 100 | > 100 | > 100 |  | > 100 |  |  | > 100 |  |  |  |  |  |  |  |  |  | 
14 | COc1ccc(C2=C(c3cc(OC)c(OC)c(OC)c3)/C(=N\O)CC2O[Si](C)(C)C(C)(C)C)cc1OC (configuration not stated) | 32 (≈ 60.4 µM) | 60 (≈ 113 µM) | 70 (≈ 132 µM) |  | 15 (≈ 28.3 µM) | 20 (≈ 37.8 µM) | 36 (≈ 68 µM) | 15 (≈ 28.3 µM) | 60 (≈ 113 µM) |  |  |  |  |  |  |  |  | 
15 | COc1ccc(C2=C(c3cc(OC)c(OC)c(OC)c3)C(=O)C(O)C2)cc1F (configuration not stated) | < 1 | 27 (≈ 69.5 µM) | > 100 | > 100 | 4.5 (≈ 11.6 µM) | < 1 | 19.5 (≈ 50.2 µM) | 64 (≈ 165 µM) | < 1 |  |  |  |  |  |  |  |  | 
16 | COc1ccc(C2=C(c3cc(OC)c(OC)c(OC)c3)/C(=N\O)CC2O)cc1O (configuration not stated) | < 1 | 23 (≈ 57.3 µM) | > 100 | 3.7 (≈ 9.22 µM) | 10 (≈ 24.9 µM) | 9 (≈ 22.4 µM) | > 100 | > 100 | 8 (≈ 19.9 µM) |  |  |  |  |  |  |  |  | 
17 | CC(=O)OC1C/C(=N/O)C(c2ccccc2)=C1c1ccccc1 (configuration not stated) | > 100 | > 100 | 92.3 (≈ 300 µM) | > 100 | 9 (≈ 29.3 µM) | > 100 | > 100 | 4.5 (≈ 14.6 µM) | > 100 |  |  |  |  |  |  |  |  | 
18 | COc1ccc(C2=C(c3cc(OC)c(OC)c(OC)c3)C(=O)CC2O)cc1 (configuration not stated) | > 100 | 18.7 (≈ 50.5 µM) | 10 (≈ 27 µM) | 3.38 (≈ 9.13 µM) |  | 15 (≈ 40.5 µM) | > 100 | > 100 | 10 (≈ 27 µM) |  |  |  |  |  |  |  |  | 
19 | COc1ccc(C2=C(c3cc(OC)c(OC)c(OC)c3)C(=O)C(OC(C)=O)C2)cc1 (configuration not stated) | 18 (≈ 43.6 µM) | > 100 |  | < 1 | 72 (≈ 175 µM) | < 1 | 18 (≈ 43.6 µM) | < 1 | > 100 |  |  |  |  |  |  |  |  | 
20 | COc1ccc(C2=C(c3cc(OC)c(OC)c(OC)c3)/C(=N\O)C(OC(C)=O)C2)cc1 (configuration not stated) | 100 (≈ 234 µM) | > 100 | 25.6 (≈ 59.9 µM) | < 1 | 69 (≈ 161 µM) | 1 (≈ 2.34 µM) | > 100 | < 1 |  |  |  |  |  |  |  |  |  | 
21 | COc1ccc(C2=C(c3cc(OC)c(OC)c(OC)c3)C(=O)C(OC(C)=O)C2)cc1NC=O (configuration not stated) | 3.27 (≈ 7.18 µM) | > 100 | 4.16 (≈ 9.13 µM) | 5 (≈ 11 µM) | 8 (≈ 17.6 µM) | < 1 |  | 2 (≈ 4.39 µM) | 2 (≈ 4.39 µM) |  |  |  |  |  |  |  |  | 
22 | COc1cc(C2=C(c3cc(C)c(OC)c(C)c3)C(O[Si](C)(C)C(C)(C)C)CC2=O)cc(OC)c1OC (configuration not stated) | 26 (≈ 50.7 µM) | > 100 | 29 (≈ 56.6 µM) | 32 (≈ 62.4 µM) | 40 (≈ 78 µM) | 10 (≈ 19.5 µM) | 15 (≈ 29.3 µM) |  | > 100 |  |  |  |  |  |  |  |  | 
